Most compounds without a hit are left out; they make up all but 2.2% or so of the library.
CSN inh – CSN deneddylation inhibition; Q92905; Purified CSN, SCF-Nedd8-OG deneddylation, fluorescence polarization; inhibition, % at 12.5 µM; 0.38% of 360,000 active; AID 651999;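 active = pattern-corrected inhibition above about 35%, with an unprinted fluorescence ratio check between 0.5 and 1.5, limit read from the data, passing the limit was not always enough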
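Test system: Human Csn5 produced in HEK293T cells | Compound: 12.5 µM single point | Times: 90 min, room temperature | Signal: Fluorescence polarization readout | Read-out basis: % inhibition of substrate cleavage by Csn5 | Controls: no-enzyme wells high, enzyme-with-substrate wells low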
HNF4A DNA FP – change in binding of human HNF4 alpha to DNA | P41235 | HNF4a-FITC DNA binding, fluorescence polarization, 1 h | activity change, % at 10 µM | 0.3% of 360,000 active; in the data active = activity change above about 30%, passing the limit was not always enough
Target sequence (P41235 whole entry, looked up): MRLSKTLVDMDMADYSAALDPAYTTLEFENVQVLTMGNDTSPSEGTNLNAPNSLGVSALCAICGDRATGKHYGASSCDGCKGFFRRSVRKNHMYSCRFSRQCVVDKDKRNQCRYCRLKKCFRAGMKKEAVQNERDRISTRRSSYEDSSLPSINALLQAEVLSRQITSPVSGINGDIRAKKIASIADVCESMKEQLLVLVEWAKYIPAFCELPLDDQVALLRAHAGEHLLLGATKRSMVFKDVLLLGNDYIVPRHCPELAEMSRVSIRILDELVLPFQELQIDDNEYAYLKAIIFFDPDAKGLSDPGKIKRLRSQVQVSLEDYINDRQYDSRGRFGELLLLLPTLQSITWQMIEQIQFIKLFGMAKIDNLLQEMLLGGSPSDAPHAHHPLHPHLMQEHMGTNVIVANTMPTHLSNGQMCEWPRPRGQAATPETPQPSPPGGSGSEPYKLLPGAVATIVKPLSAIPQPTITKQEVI
Exocytosis inh – lytic granule exocytosis inhibition. AID 651702. inhibition, % at 10 µM. TALL-104 LAMP-1 surface exposure, flow cytometry; cells stimulated with thapsigargin and PMA. 0.66% of 360,000 active;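 active = inhibition above about 55%, limit read from the data; inconclusive = no clear call, values can overlap the other calls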
Myeloid diff 2 – myeloid differentiation induction; ER-HoxA9 myeloid progenitors, lysozyme-GFP differentiation, flow cytometry; calls only at 10 µM; 1% of 360,000 active; AID 624256;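 active = normalized GFP-positive differentiation at or above the plate's own cutoff, the solvent-only control mean plus 3 SD; inconclusive = no clear call, values can overlap the other calls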;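 note: cells exposed to compound for four days before flow analysis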
Exocytosis CP01 – blocks lytic granule exocytosis; shares compounds with Exocytosis inh; 11% of 1,500 active; TALL-104 cells, LAMP-1 externalization, flow cytometry; stimulated with PMA plus thapsigargin; inhibition, % at 10 µM; AID 651954; in the data active = inhibition above about 60%
Numbers stand for hits; . = inactive; ? = inconclusive; / = not tested or not shown; + = active, no number.

SMILES	CSN inh	HNF4A DNA FP	Exocytosis inh	Myeloid diff 2	Exocytosis CP01
Cn1cncc1C#Cc1c(-c2ccc(S(C)(=O)=O)cc2)sc2ccccc12	.	.	103	?	97
N=c1n(CCN2CCCCC2)c2ccccc2n1CC(=O)c1ccc(Cl)c(Cl)c1	.	.	83	.	.
CN(C)c1ccc(C(C(=O)NCc2ccccc2)N(Cc2ccco2)C(=O)c2snc(C(N)=O)c2N)cc1 (centres undefined)	.	.	99	.	.
CCOc1ccc(-c2nc(S(=O)(=O)c3ccccc3)c(N3CCC(C(N)=O)CC3)o2)cc1	.	.	.	.	/
COC(CNC(=O)C(=O)Nc1cc2c3c(c1)CC(=O)N3CCC2)OC	.	.	.	.	/
CCOc1ccccc1C(=O)Nc1ccc(C(=O)c2ccccc2)cc1	.	.	60	.	.
N#CC1C(=O)c2ccccc2C1c1ccccc1 (centres undefined)	.	.	64	?	.
COc1ccccc1CN1CC(C(=O)NC2(c3ccccc3)CC2)CCC1=O (centres undefined)	.	.	.	.	/
COCCn1c(SCC(=O)NNC(=O)c2ccccc2)nc2ccccc21	.	.	.	.	/
COc1cc(CNC(C)c2ccccc2)cc(Br)c1OCc1ccccc1 (centres undefined)	.	.	88	.	.
CCOC(=O)CC(NS(=O)(=O)c1ccc2[nH]cc(C(=O)O)c(=O)c2c1)c1ccc(OCC)c(OC)c1 (centres undefined)	.	.	.	.	/
N#Cc1c(-c2ccccc2)nc(SCc2cccc(Cl)c2)[nH]c1=O	.	.	.	.	/
NCCc1c(-c2ccccc2)n(-c2ccccc2)c2ccccc12	.	.	90.6	.	69.8
O=[N+]([O-])c1nccn1CCCCCCN1CCOCC1	.	.	.	.	/
CC(=O)N1c2ccc(C)cc2C(c2ccccc2)CC1C (centres undefined)	.	.	80	.	.
Cc1c(C)n(-c2ccccc2)c2ncnc(NCCN(C)C)c12	.	.	65	.	.
CCCS(=O)(=O)Nc1ccc(Nc2c3ccccc3nc3ccccc23)c(OC)c1	.	.	78	/	89
Cc1cc(NCc2ccccn2)n2ncc(-c3ccc(Cl)cc3)c2n1	.	.	82	.	.
C[C@H]1CN=C(Nc2ccccc2)N1CCc1ccccc1	.	.	.	.	/
CCC(C(=O)OCC(=O)N1CCN(S(=O)(=O)c2ccc(C)cc2C)CC1)c1ccccc1 (centres undefined)	.	.	.	.	/
c1ccc(CNc2c3ccccc3nc3ccccc23)cc1	.	.	61	/	.
CCC1Sc2ccc(S(=O)(=O)N3CCN(c4ccccc4)CC3)cc2NC1=O (centres undefined)	.	.	70.6	.	.
Cc1ccc(Nc2nc(NCc3ccco3)c3ccccc3n2)cc1	.	.	69	.	67
Cn1c(=O)c(NC2CCCCC2)c2c3c(cccc31)C(=O)c1ccccc1-2	.	.	90	+	101
Cc1ccc(Nc2nc(C(=O)N3CCC(C(=O)NCc4ccccc4)CC3)cs2)cc1	.	.	65	.	.
SMILES	CSN inh	HNF4A DNA FP	Exocytosis inh	Myeloid diff 2	Exocytosis CP01
CCOc1ccccc1CN1CCN(CCCc2ccccc2)CC1CCO (centres undefined)	.	.	63	.	.
CC(=O)Nc1cccc(C(=O)NNC(=O)c2ccccc2-n2cccc2)c1	.	.	.	.	/
O=C(CN1C(=O)NC(Cc2c[nH]c3ccccc23)C1=O)Nc1ccc(Br)cc1F (centres undefined)	.	.	.	.	/
O=C(CCN1CCOCC1)c1ccc2c(c1)OCCO2	.	.	85	.	.
O=C(NCCCN1CCOCC1)NC12CC3CC(CC(C3)C1)C2	.	.	.	.	/
COc1cc(CNC(C)c2ccccc2)cc(Br)c1OCc1ccc(F)cc1 (centres undefined)	.	.	65	.	.
Cc1ccc2nc(-c3ccc(NC(=O)CNC4CC4)cc3)sc2c1	.	.	74	.	.
Cc1nc(-c2ccc([N+](=O)[O-])cc2)nc2[nH]ccc(=O)c12	.	.	.	.	/
Cc1noc(/C=C/Nc2ccc(F)cc2F)c1[N+](=O)[O-]	.	.	.	.	/
O=S(=O)(c1ccccc1F)N1CCN(CC(O)c2ccccc2)CC1 (centres undefined)	.	.	80	.	.
CS(=O)(=O)N1CCN(c2ccc(NC(=O)c3ccc(-c4ccc(Cl)cc4)o3)cc2)CC1	.	.	.	.	/
COc1cccc(/C=N/NC(=O)c2ccc(-n3cnnn3)cc2)c1	.	.	.	.	/
O=C(NCCCN1CCN(c2ccc(F)cc2)CC1)NC12CC3CC(CC(C3)C1)C2	.	.	56	.	.
Oc1ccccc1Nc1nc(NCc2ccccc2)c2ccccc2n1	.	.	68	.	66
COc1cccc(NC(=O)c2sc3nc(N4CCOCC4)c4c(c3c2N)CCCC4)c1	.	.	69	?	.
O=C(NN=Cc1c(O)ccc2ccccc12)c1ccncc1	.	.	.	/	/
CN1CCN(c2ccc(NC(=O)c3ccc(-c4ccc(Cl)cc4)o3)cc2)CC1	.	.	73.2	.	90.9
CCCn1c(N)c(C(=O)COC(=O)c2cccc(S(=O)(=O)N3CCOCC3)c2)c(=O)[nH]c1=O	.	.	.	.	/
Cc1nn(C)c(Cl)c1CN1CCC(CO)(CCOc2ccccc2)CC1	.	.	.	.	/
CN1CCN(c2ccc(NC(=O)c3cccc(OCc4ccccc4)c3)cc2)CC1	.	.	58.3	.	.
CCc1ccc(S(=O)(=O)/N=C2\C=C(Nc3cccc(C(=O)O)c3)C(=O)c3ccccc32)cc1	.	.	.	/	/
Cc1cccn2c(=O)c3cc(C(=O)NCCc4ccccc4)c(=N)n(Cc4ccco4)c3nc12	.	.	77.6	.	.
O=C(O)CCCCCCCCCCCNC(=O)NC12CC3CC(CC(C3)C1)C2	.	.	80	.	.
Cc1ccc(-c2nn(-c3ccccc3)cc2CN(Cc2ccccc2)C(=O)c2ccco2)o1	.	.	108	.	104
CCOC(=O)C(=CNc1nc(-c2ccccc2)c(C(=O)Nc2ccc(-c3ccccc3)cc2)s1)C(=O)OCC	.	.	.	.	/
SMILES	CSN inh	HNF4A DNA FP	Exocytosis inh	Myeloid diff 2	Exocytosis CP01
O=C(NCc1ccc2c(c1)OCO2)c1c(-c2ccccc2)sc2ccccc12	.	.	.	.	/
O=C(N/N=C/c1cc(O)ccc1Br)c1cccnc1	.	.	.	.	/
Cc1ccc(N2CCN(S(=O)(=O)c3ccc4oc(=O)ccc4c3)CC2)c(C)c1	.	.	86	?	.
COC(=O)[C@]1(C)N[C@H](CN(C)C(C)=O)[C@@H]2C(=O)N(Cc3ccccc3)C(=O)[C@@H]21	.	.	.	.	/
O=C1CCC2CCCCC2(O)O1 (centres undefined)	.	.	64	.	.
COc1ccc(CCN2CCCC(CN(C)Cc3cc(OC)ccc3OC)C2)cc1 (centres undefined)	.	.	72	.	.
Cc1ccc(/C=C\c2nccc3c2[nH]c2ccccc23)cc1	.	.	75	+	.
